Reference: ChEMBL document CHEMBL1122201, “Carboxyimamidate, a low-molecular-weight polyelectrolyte with antitumor properties and low toxicity” (1982)
Where “and” joins values, the source holds several entries; their conditions need not be identical. Equal values may be shown once.

Columns and labels:
Mus musculus [1] = test: Average proportion of total treated mice without palpable tumors was determined in the subcutaneous Lewis Lung Carcinoma model at a dose of 100-125 (mg/kg)/day; format: functional
Procedure, shortened: (§1)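 Sc-implanted Lewis lung carcinoma in mice, groups of 10. Agent dissolved in sterile saline and given daily on days 1-5, 1-8 or 1-10, ip or sc (0.5 mL/mouse). Each experiment had 3 or 4 untreated control groups of 10. The read-out was the average proportion of treated mice without palpable tumor on day 14, pooled over independent experiments as mean ± SE.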

Mus musculus [2] = test: Average proportion of total treated mice without palpable tumors was determined in the subcutaneous Lewis Lung Carcinoma model at a dose of 900-1000 (mg/kg)/day; format: functional; procedure, shortened: as §1
Mus musculus [3] = test: Percent increase of mean life span of treated groups relative to the mean of the untreated control groups in the subcutaneous Lewis Lung Carcinoma model at a dose of 100-125 mg/kg/day; format: functional
Procedure, shortened: (§2)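 Lewis lung carcinoma model in mice, groups of 10. Dosing daily on days 1-5, 1-8 or 1-10, ip or subcutaneous. Dose ranges pooled from nine independent experiments run at different levels. ILS is the percent increase in mean life span, excluding cures, over the mean of 3 or 4 untreated control groups of 10. Survivors scored at day 60.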

Mus musculus [4] = test: Percent increase of mean life span of treated groups relative to the mean of the untreated control groups in the subcutaneous Lewis Lung Carcinoma model at a dose of 1200-1500 (mg/kg)/day; format: functional; procedure, shortened: as §2
Mus musculus [5] = test: Percent increase of mean life span of treated groups relative to the mean of the untreated control groups in the subcutaneous Lewis Lung Carcinoma model at a dose of 158-251 (mg/kg)/day; format: functional; procedure, shortened: as §2
Mus musculus [6] = test: Percent increase of mean life span of treated groups relative to the mean of the untreated control groups in the subcutaneous Lewis Lung Carcinoma model at a dose of 2400-2512 (mg/kg)/day; format: functional; procedure, shortened: as §2
Mus musculus [7] = test: Percent increase of mean life span of treated groups relative to the mean of the untreated control groups in the subcutaneous Lewis Lung Carcinoma model at a dose of 300-400 (mg/kg)/day; format: functional; procedure, shortened: as §2
Mus musculus [8] = test: Percent increase of mean life span of treated groups relative to the mean of the untreated control groups in the subcutaneous Lewis Lung Carcinoma model at a dose of 500-600 (mg/kg)/day; format: functional; procedure, shortened: as §2
Mus musculus [9] = test: Percent increase of mean life span of treated groups relative to the mean of the untreated control groups in the subcutaneous Lewis Lung Carcinoma model at a dose of 62-75 (mg/kg)/day; format: functional; procedure, shortened: as §2
Mus musculus [10] = test: Percent increase of mean life span of treated groups relative to the mean of the untreated control groups in the subcutaneous Lewis Lung Carcinoma model at a dose of 900-1000 (mg/kg)/day; format: functional; procedure, shortened: as §2
Mus musculus [11] = organism: Mus musculus; test: Increase in mean life span was measured against EMT6 mammary carcinoma cells; format: functional
Procedure, shortened: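 EMT6 given as sc trochar implants in C3H mice, groups of 10. Drug given ip in sterile saline, 0.5 mL/mouse, at or below the maximally tolerated dose for the schedule. Mean life span excludes long-term tumor-free survivors. Animals held 60 days after implantation; Student's t test against untreated controls.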

Mus musculus [12] = organism: Mus musculus; test: Increase in mean life span was measured against Gardner lymphosarcoma cells; format: functional
Procedure, shortened: (§3)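 10^6 Trypan blue-excluding cells implanted ip (P815 sc) in groups of 10 mice: B6D2F1 for L5178Y and P815, BALB/c for ADJ-PC6, C3H for Gardner. Drug given ip in sterile saline, 0.5 mL/mouse, at or below the maximally tolerated dose for the schedule. ILS excludes long-term tumor-free survivors. Animals held 60 days; Student's t test against untreated controls.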

Mus musculus [13] = organism: Mus musculus; test: Increase in mean life span was measured against L5178 Y leukemia cells; format: functional; procedure, shortened: as §3
Mus musculus [14] = organism: Mus musculus; test: Increase in mean life span was measured against M5076 ovarian tumor; format: functional
Procedure, shortened: (§4)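 Tumor brei, 10%, 0.5 mL, implanted sc in groups of 10 mice: CD2F1 for Nettesheim and Madison, B6D2F1 for M5076. M5076 also implanted ip with the same inoculum; Madison im at 0.2 mL. Drug given ip in saline, 0.5 mL/mouse, at or below the maximally tolerated dose. ILS excludes long-term survivors. Animals held 60 days; t test.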

Mus musculus [15] = organism: Mus musculus; test: Increase in mean life span was measured against M5076 ovarian tumor cells; format: functional; procedure, shortened: as §4
Mus musculus [16] = organism: Mus musculus; test: Increase in mean life span was measured against Madison 109 lung carcinoma cells; format: functional, M109; procedure, shortened: as §4
Mus musculus [17] = organism: Mus musculus; test: Increase in mean life span was measured against Nettesheim lung carcinoma cells; format: functional; procedure, shortened: as §4
Mus musculus [18] = organism: Mus musculus; test: Increase in mean life span was measured against colon carcinoma; format: functional
Mus musculus [19] = organism: Mus musculus; test: Increase in mean life span was measured against colon carcinoma 26; format: functional
Procedure, shortened: (§5)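 Colon carcinoma 26: 0.5 mL of 1% brei implanted sc or ip in groups of 10 CD2F1 mice. Drug given ip in sterile saline, 0.5 mL/mouse, at or below the maximally tolerated dose for the schedule. Mean life span excludes long-term tumor-free survivors. Animals held 60 days; Student's t test against untreated controls.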

Mus musculus [20] = organism: Mus musculus; test: Increase in mean life span was measured against colon carcinoma 26 cells; format: functional, Colon 26; procedure, shortened: as §5
Mus musculus [21] = test: Average proportion of total treated mice without palpable tumors was determined in the subcutaneous Lewis Lung Carcinoma model at a dose of 1200-1500 (mg/kg)/day; format: functional; procedure, shortened: as §1
Mus musculus [22] = test: Average proportion of total treated mice without palpable tumors was determined in the subcutaneous Lewis Lung Carcinoma model at a dose of 158-251 (mg/kg)/day; format: functional; procedure, shortened: as §1
Mus musculus [23] = test: Average proportion of total treated mice without palpable tumors was determined in the subcutaneous Lewis Lung Carcinoma model at a dose of 2400-2512 (mg/kg)/day; format: functional; procedure, shortened: as §1
Mus musculus [24] = test: Average proportion of total treated mice without palpable tumors was determined in the subcutaneous Lewis Lung Carcinoma model at a dose of 300-400 (mg/kg)/day; format: functional; procedure, shortened: as §1
Mus musculus [25] = test: Average proportion of total treated mice without palpable tumors was determined in the subcutaneous Lewis Lung Carcinoma model at a dose of 500-600 (mg/kg)/day; format: functional; procedure, shortened: as §1
Mus musculus [26] = test: Average proportion of total treated mice without palpable tumors was determined in the subcutaneous Lewis Lung Carcinoma model at a dose of 62-75 (mg/kg)/day; format: functional; procedure, shortened: as §1
Mus musculus [27] = test: Proportion of survivors was determined on the 60th day at a dose of 100-125 mg/kg/day; format: functional; procedure, shortened: as §2

CC(c1ccccc1)C1C(=O)NC(=O)C1CCC(C(N)=O)C(CCC(CC(=O)O)C(N)=O)C(=O)O.N.N (configuration not stated) was tested, and the Average proportion (Mus musculus [1]) was 0.1, the Average proportion (Mus musculus [2]) was 0.47 and the ILS (Mus musculus [3]) was 12%. It also gave an ILS (Mus musculus [4]) of 24%, an ILS (Mus musculus [5]) of 15% and an ILS (Mus musculus [6]) of -28%. For the same compound, the ILS (Mus musculus [7]) was 17%, the ILS (Mus musculus [8]) was 15% and the ILS (Mus musculus [9]) was 12%. It also gave an ILS (Mus musculus [10]) of 19%, an ILS (Mus musculus [11]) of 13% and an ILS (Mus musculus [12]) of 4%. The ILS (Mus musculus [13]) was 5%, the ILS (Mus musculus [14]) was 20% and the ILS (Mus musculus [15]) was 40%. For the same compound, the ILS (Mus musculus [16]) was 27% and 23% and 20%, the ILS (Mus musculus [17]) was 6% and the ILS (Mus musculus [18]) was 14%. The ILS (Mus musculus [19]) was 22%, the ILS (Mus musculus [20]) was 48% and 31% and 75% and the Average proportion (Mus musculus [21]) was 0.48. For the same compound, the Average proportion (Mus musculus [22]) was 0.14, the Average proportion (Mus musculus [23]) was 0.6 and the Average proportion (Mus musculus [24]) was 0.27. It also gave an Average proportion (Mus musculus [25]) of 0.29, an Average proportion (Mus musculus [26]) of 0.08 and a Proportion of survivors (Mus musculus [27]) of 0.04.
